Results of several laboratories.
Each line is one published result; the experiments were not run side by side.
Target: Ephrin type-A receptor 6 (EPHA6, Homo sapiens, UniProt Q9UF33)
One construct used (Q9UF33 23-1036): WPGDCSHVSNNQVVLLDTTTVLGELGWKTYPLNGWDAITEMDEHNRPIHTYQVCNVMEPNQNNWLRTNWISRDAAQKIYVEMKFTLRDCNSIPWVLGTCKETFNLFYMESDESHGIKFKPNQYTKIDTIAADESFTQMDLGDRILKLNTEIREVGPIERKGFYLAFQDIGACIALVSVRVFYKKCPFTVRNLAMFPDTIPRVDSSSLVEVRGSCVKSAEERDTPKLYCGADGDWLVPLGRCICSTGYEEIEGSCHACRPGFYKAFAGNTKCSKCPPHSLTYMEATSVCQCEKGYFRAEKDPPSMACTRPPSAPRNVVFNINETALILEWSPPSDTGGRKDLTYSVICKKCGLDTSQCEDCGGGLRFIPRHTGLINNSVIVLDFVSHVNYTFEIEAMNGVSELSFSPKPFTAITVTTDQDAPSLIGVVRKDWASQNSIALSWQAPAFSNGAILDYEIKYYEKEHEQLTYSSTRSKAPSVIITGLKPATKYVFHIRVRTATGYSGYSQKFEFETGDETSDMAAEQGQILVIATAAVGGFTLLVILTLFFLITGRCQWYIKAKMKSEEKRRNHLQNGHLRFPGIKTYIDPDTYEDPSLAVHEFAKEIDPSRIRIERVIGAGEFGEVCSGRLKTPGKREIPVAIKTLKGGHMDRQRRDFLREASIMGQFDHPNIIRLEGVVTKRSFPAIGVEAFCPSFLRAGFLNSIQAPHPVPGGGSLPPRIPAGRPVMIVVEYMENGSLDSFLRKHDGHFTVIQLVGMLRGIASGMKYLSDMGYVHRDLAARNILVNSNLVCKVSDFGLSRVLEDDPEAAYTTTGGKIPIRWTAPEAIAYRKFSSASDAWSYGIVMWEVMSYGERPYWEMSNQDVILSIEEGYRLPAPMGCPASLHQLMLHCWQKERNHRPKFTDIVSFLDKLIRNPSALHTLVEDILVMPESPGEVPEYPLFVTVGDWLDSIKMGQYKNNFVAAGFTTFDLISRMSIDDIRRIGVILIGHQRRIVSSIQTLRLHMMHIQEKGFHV

| SMILES | effect on | method | tested at | remaining binding [%] |
| --- | --- | --- | --- | --- |
| CNCc1ccccc1-c1csc([C@@H](C)Nc2nc(C)nc3cc(OC)c(OC)cc23)c1 | cell-free assay | competition with immobilised ligand | 1 µM | 96 |
| C[C@@H](c1ccc(-n2cnc3c(N)ncnc32)cc1)N1CCc2nn(C)c(Cc3ccccc3)c2C1=O | binding | competition with immobilised ligand | 0.1 µM | 100 |
| COc1ncc2cc3ccccc3nc2c1C#N | cell-free assay | competition with immobilised ligand | 5 µM | 98 |
| CN(C)c1nccc(-c2cnc3ncccn23)n1 | binding |  | 1 µM | 98 |
| Cc1nc(Cc2cccc(C(F)(F)F)c2)sc1-c1ccc(C(N)=O)nc1 | cell-free assay | competition with immobilised ligand | 1 µM | 96 |
| FC(F)(F)Oc1cccc(-c2cnc3ccc(-c4ccncc4)nn23)c1 | cell-free assay | competition with immobilised ligand | 5 µM | 93 |
| O=C(NCCCN1CCOCC1)c1ccc(Nc2nccc(-c3cc4ccccc4s3)n2)cc1 | binding | competition with immobilised ligand | 1 µM | 97 |
| O=C(N[C@H]1CCCCC/C=C\C2C[C@@]2(C(=O)O)NC(=O)[C@@H]2C[C@@H](Oc3ccncc3)CN2C1=O)OC1CCCC1 (stereo partly drawn) | cell-free assay | competition with immobilised ligand | 1 µM | 100 |
| O=C(Nc1c[nH]nc1C(=O)NC1CCNCC1)c1cc(F)cc(F)c1 | binding | competition with immobilised ligand | 1 µM | 100 |
| C[C@@H]1CCN(c2nccc(-c3cnn4ncccc34)n2)C1 | binding |  | 1 µM | 100 |
| O=C(c1ccc(Nc2ncc(Cl)c(-c3cc4ccccc4s3)n2)cc1)N1CCC(N2CCCC2)CC1 | binding | competition with immobilised ligand | 1 µM | 69 |
| O=C(Nc1cccnn1)N1CCC(=Cc2cccc(Oc3ccc(C(F)(F)F)cn3)c2)CC1 | cell-free assay | competition with immobilised ligand | 1 µM | 78 |
| CC1CCCN1c1nccc(-c2cnn3ncccc23)n1 (stereo not drawn) | binding |  | 1 µM | 94 |
| CCS(=O)(=O)c1cc2cc(C[C@@](O)(CC(C)(C)c3ccc(F)cc3C(N)=O)C(F)(F)F)[nH]c2cn1 | cell-free assay | competition with immobilised ligand | 1 µM | 100 |
| Cc1cnc(Nc2ccc(C(=O)N3CCC(N4CCCC4)CC3)cc2)nc1-c1cc2ccccc2s1 | binding | competition with immobilised ligand | 1 µM | 65 |
| CN(C)c1ncc(F)c(-c2cnn3ncccc23)n1 | binding |  | 1 µM | 82 |
| CCCCN(CCCC)C(=O)CN1C[C@H](c2cc(OC)c3c(c2)OCO3)[C@@H](C(=O)O)[C@@H]1CC(C)(C)CCC | cell-free assay | competition with immobilised ligand | 1 µM | 100 |
| CN(c1nccc(-c2cnn3ncccc23)n1)C1CC1 | binding |  | 1 µM | 99 |
| Nc1ncc2c(n1)-c1c([nH]c3ccc(C#CC4CC4)cc13)CCCC2 | binding | competition with immobilised ligand | 1 µM | 100 |
| N[C@H]1CCN(c2nccc(-c3cnn4ncccc34)n2)C1 | binding |  | 1 µM | 100 |
| COc1cnc(Nc2cccc(S(N)(=O)=O)c2)nc1N1CCN(c2ccccc2)C(=O)C1 | binding | competition with immobilised ligand | 1 µM | 100 |
